Results from different studies.

CC(C)[C@@H]1NC(=O)[C@@H](Cc2ccccc2)OC(=O)CN(C)C(=O)[C@H](C(C)C)NC(=O)[C@@H](Cc2ccccc2)OC(=O)CN(C)C1=O
Papp (PAMPA): 56 ×10⁻⁶ cm/s

COc1ccc(Cn2c(-c3ccccc3)c(-c3ccccc3)c3c(=N)n(CC4CCOCC4)cnc32)cc1
Papp (PAMPA; 50 µM, 30 min): 1270 ×10⁻⁶ cm/s

O=c1[nH]c2c(-c3ccccc3)csc2c(=O)n1O
Papp (PAMPA; 10 µM, 5 h): 1.5 ×10⁻⁶ cm/s

Cn1nccc1-c1nc(N2CCC(c3ccccn3)C2)c2ccccc2n1 (centres unmarked)
Papp (PAMPA; 10 µM, 3 h, pH 7.4): 49.3 ×10⁻⁶ cm/s

c1ccc(-c2cccc(Nc3nccc(NC4CCCCC4)n3)c2)nc1
Papp (PAMPA; 50 nM, 30 min): 1530 ×10⁻⁶ cm/s

O=c1[nH]c2cc(-c3ccc(Cl)cc3)ccc2c(=O)n1O
Papp (PAMPA; 10 µM, 5 h): 1.7 ×10⁻⁶ cm/s

CN1CCN(c2nc(-c3ccccn3)nc3ccccc23)CC1
Papp (PAMPA; 10 µM, 3 h, pH 7.4): 29.9 ×10⁻⁶ cm/s

N#Cc1ccc(/C=C/CN(CC[C@H](N)C(=O)O)C[C@H]2O[C@@H](n3cnc4c(N)ncnc43)[C@H](O)[C@@H]2O)cc1
Papp (PAMPA; 200 µM, 5 h): 0.01 ×10⁻⁶ cm/s

O=c1[nH]c2scc(-c3ccccc3)c2c(=O)n1O
Papp (PAMPA; 10 µM, 5 h): 0.4 ×10⁻⁶ cm/s

c1cncc(-c2cccc(Nc3nccc(NC4CCOCC4)n3)c2)c1
Papp (PAMPA; 50 nM, 30 min): 1840 ×10⁻⁶ cm/s

Fc1ccccc1Nc1nc(-c2ccccn2)nc2ccccc12
Papp (PAMPA; 10 µM, 3 h, pH 7.4): 30.1 ×10⁻⁶ cm/s

COCC(C)Nc1ccnc(Nc2cccc(-c3cccnc3)c2)n1 (centres unmarked)
Papp (PAMPA; 50 nM, 30 min): 1910 ×10⁻⁶ cm/s

c1ccc(-c2nc(NCCn3ccnc3)c3ccccc3n2)nc1
Papp (PAMPA; 10 µM, 3 h, pH 7.4): 8.4 ×10⁻⁶ cm/s

Cc1noc(C)c1-c1ccc2nc(-c3cnn(CC(C)(C)O)c3)nc(N3CCOC[C@@H]3c3ccccc3)c2c1
Papp (PAMPA): 1180 ×10⁻⁶ cm/s

C[C@@H](NC(=O)[C@@H](CC(=O)N1CCC(N2CCCCC2)CC1)N1C(=O)[C@@H](N2C(=O)OC[C@@H]2c2ccccc2)[C@H]1/C=C/c1cccc(I)c1)c1ccccc1
Papp (PAMPA-BBB; 25 µg/mL, 18 h, pH 7.4): 2 to 4 ×10⁻⁶ cm/s

c1ccc(-c2nc(N3CCOCC3)c3ccccc3n2)nc1
Papp (PAMPA; 10 µM, 3 h, pH 7.4): 19.4 ×10⁻⁶ cm/s

N=c1c2c(-c3ccccc3)c(-c3ccccc3)n(CCc3ccccc3)c2ncn1CC1CCOCC1
Papp (PAMPA; 50 µM, 30 min): 1230 ×10⁻⁶ cm/s

CNc1ccnc(Nc2cccc(-c3cccnc3)c2)n1
Papp (PAMPA; 50 nM, 30 min): 2250 ×10⁻⁶ cm/s

O=C(O)c1ccc2c(c1)nc(Nc1cccc(Cl)c1)c1ccncc12
Papp (PAMPA; 5 h, pH 7.4): 0.728 ×10⁻⁶ cm/s

Fc1cccc(F)c1-c1nc(N2CCC(c3ccccn3)C2)c2ccccc2n1 (centres unmarked)
Papp (PAMPA; 10 µM, 3 h, pH 7.4): 35.5 ×10⁻⁶ cm/s

Cc1nc2n(c(=O)c1CCN1CCC(c3noc4cc(F)ccc34)CC1)CCCC2
Papp (PAMPA-BBB; 50 µM, 16 h, pH 7.4): 15.5 ×10⁻⁶ cm/s

O=c1[nH]c2scc(-c3ccc(Cl)cc3)c2c(=O)n1O
Papp (PAMPA; 10 µM, 5 h): 0.5 ×10⁻⁶ cm/s

c1ccc(-c2nc(NCc3nccs3)c3ccccc3n2)nc1
Papp (PAMPA; 10 µM, 3 h, pH 7.4): 19.4 ×10⁻⁶ cm/s

N=c1c2c(-c3ccccc3)c(-c3ccccc3)n(Cc3ccc(OC(F)(F)F)cc3)c2ncn1[C@H]1CC[C@H](O)CC1
Papp (PAMPA; 50 µM, 30 min): 1250 ×10⁻⁶ cm/s

Fc1ccccc1-c1nc(N2CCC(c3ccccn3)C2)c2ccccc2n1 (centres unmarked)
Papp (PAMPA; 10 µM, 3 h, pH 7.4): 38.4 ×10⁻⁶ cm/s

CCNc1ccnc(Nc2cccc(-c3cccnc3)c2)n1
Papp (PAMPA; 50 nM, 30 min): 2200 ×10⁻⁶ cm/s
